# The list is not random: actives were taken first. Their share in the collection is about 2.3%.
# ABCG2 block: inhibitors of human ABCG2 transporter, ABCB1 counter-screen | IgMXP3 cells, JC-1 efflux, flow cytometry | inhibition, % at 6.6 µM | hit rate 0.1% among 190,000 | AID 1325;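 active = inhibition above 80%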
# Target sequence (Q9UNQ0 whole entry, looked up): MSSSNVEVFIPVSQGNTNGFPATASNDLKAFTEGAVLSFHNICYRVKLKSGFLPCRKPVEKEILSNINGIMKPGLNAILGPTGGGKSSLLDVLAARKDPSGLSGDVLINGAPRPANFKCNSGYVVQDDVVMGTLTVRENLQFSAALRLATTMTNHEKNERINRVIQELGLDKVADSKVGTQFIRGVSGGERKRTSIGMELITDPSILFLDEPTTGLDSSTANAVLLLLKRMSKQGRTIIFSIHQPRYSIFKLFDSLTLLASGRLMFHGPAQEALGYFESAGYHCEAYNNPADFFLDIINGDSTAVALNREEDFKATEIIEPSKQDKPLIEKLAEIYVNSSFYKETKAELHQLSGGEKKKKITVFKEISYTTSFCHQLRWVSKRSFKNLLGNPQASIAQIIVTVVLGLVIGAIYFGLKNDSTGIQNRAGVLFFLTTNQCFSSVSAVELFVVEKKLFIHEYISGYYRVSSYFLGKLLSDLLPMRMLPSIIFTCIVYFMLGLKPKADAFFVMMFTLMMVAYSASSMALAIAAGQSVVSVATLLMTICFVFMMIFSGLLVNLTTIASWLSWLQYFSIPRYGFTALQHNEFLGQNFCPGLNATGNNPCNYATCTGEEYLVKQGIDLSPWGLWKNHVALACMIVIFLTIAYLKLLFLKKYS
#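 Test system: IgMXP3 (ABCG2) plus far-red-tagged CCRF-Adr (ABCB1) cells. Reagent: JC-1 dye as substrate. Timing: 10 min exposure at 25 °C with rotation, no wash. Measured by: flow cytometric JC-1 green MFI at 530 nm. Read-out: percent efflux inhibition, scaled nicardipine 100% to DMSO 0%. Control set: nicardipine and DMSO wells.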
# ABCB1 block: human ABCB1 inhibition, ABCG2 as counter-screen. CCRF-Adr cells, JC-1 efflux, flow cytometry. inhibition, % at 6.6 µM. hit rate 0.067% among 190,000; in the data active = inhibition above about 40%;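 note: higher value means more JC-1 retained so stronger ABCB1 efflux block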
# MEKK2mut PB1 HTS: signal of MEK5 binding to mutant human MEKK2 PB1 domain; AID 1530; bead flow cytometry, Alexa488-MEK5 binding to MEKK2 mutant; percent response, % at 10 µM; hit rate 0.35% among 290,000; in the data active = percent response above about 24%, passing the limit was not always enough
# MEKK2 WT-MEK5: raises or lowers MEK5 binding to wildtype human MEKK2 PB1 domain. binding response (% of control), % at 10 µM. bead flow cytometry, Alexa488-MEK5 binding to MEKK2 WT; actives lie on both sides. hit rate 1.1% among 290,000. Q9Y2U5. AID 1531; in the data active = binding response below about 67% or above about 130%
# MEKK3 PB1 HTS: modulators (inhibitors or enhancers) of MEK5 binding to human MEKK3 PB1 domain. binding response (% of control), % at 10 µM. bead-based flow cytometry, Alexa488-MEK5 binding to MEKK3; actives lie on both sides; 0 = blocked by unlabeled MEK5, 100 = vehicle. Q99759. hit rate 1.4% among 290,000;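 active = binding response more than 3 SD above or below the average of its plate-row segment, actives on both sides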;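 note: Alexa488 bead fluorescence after subtracting the streptavidin-only scavenger bead signal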
# MEKK2wt confirm: raises or lowers MEK5 binding to wildtype human MEKK2, retest. shares compounds with MEKK3 PB1 HTS. bead flow cytometry, Alexa488-MEK5 binding to MEKK2 WT; actives lie on both sides. binding response (% of control), % at 10 µM. hit rate 2.4% among 5,900; in the data active = binding response below about 16% or above about 210%; inactive = in between
# MEKK2mut confirm: signal of MEK5 binding to mutant human MEKK2, retest; bead flow cytometry, Alexa488-MEK5 binding to MEKK2 mutant; hit rate 2% among 5,900; percent response, % at 10 µM; shares compounds with MEKK3 PB1 HTS; in the data active = percent response mostly above about 71%, no sharp cut-off; inactive = mostly below about 38%;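 note: higher means compound restores mutant binding toward wildtype level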
# MEKK3-MEK5 inh: MEKK3-MEK5 PB1 inhibition, single concentration confirmation; hit rate 1.8% among 5,900; shares compounds with MEKK3 PB1 HTS; bead flow cytometry, Alexa488-MEK5 binding to MEKK3; stronger effect = lower value; binding response (% of control), % at 10 µM;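 active = binding response below 72% of control, or above a set upper limit, though filed actives all read lower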
# A number is an active result; . = inactive; / = not tested or not shown; [ ] = dose if it differs, or a comment.
SMILES,ABCG2 block,ABCB1 block,MEKK2mut PB1 HTS,MEKK2 WT-MEK5,MEKK3 PB1 HTS,MEKK2wt confirm,MEKK2mut confirm,MEKK3-MEK5 inh
COc1ccc(CNS(=O)(=O)c2ccc3c(c2)N(C(C)=O)CC(C)S3)cc1 (configuration not stated),/,/,.,.,.,/,/,/
COC(=O)CSc1nc(N)c(C#N)c(-c2ccco2)c1C#N,.,.,.,.,.,/,/,/
Cc1csc2ncnc(NC3CCN(Cc4ccccc4)CC3)c12,/,/,.,.,.,/,/,/
CCc1ccc2nc(N(CCCN(C)C)C(=O)c3ccc(S(=O)(=O)N4CCCC4)cc3)sc2c1,/,/,.,135,.,.,.,.
CCOc1ccc(Nc2nc(Cl)nc(NCCO)n2)cc1,.,.,.,.,131,.,.,.
COc1ccc(NC(=O)NCCCN2CCC(Cc3ccccc3)CC2)cc1,/,/,.,.,.,/,/,/
O=C1c2ccccc2C(=O)N1CN(C(=O)COc1ccc(Cl)cc1Cl)c1cccc(F)c1,.,.,.,.,139,.,.,.
c1ccc(N2CCN(c3nc(NCc4ccco4)c4ccccc4n3)CC2)cc1,.,.,.,145.0,.,.,.,.
CC(C)Oc1ccc(CNC(=O)c2cc(S(=O)(=O)N3CCOCC3)cn2C)cc1,/,/,.,.,.,/,/,/
Cc1ccc(S(=O)(=O)Nc2cccc(C(=O)N3CCOCC3)c2)c(C)c1NS(C)(=O)=O,/,/,.,.,.,/,/,/
O=C(NC1=NCCS1)c1cc(-c2cccc(Br)c2)nc2ccccc12,.,.,.,.,148,.,.,.
CC1Oc2ccccc2N(CC(=O)Nc2ccc(F)cc2)C1=O (configuration not stated),/,/,.,.,.,/,/,/
O=C1CC(=C(c2ccccc2)c2ccccc2)C(=O)N1CCCCN1CCN(c2cccc(Cl)c2)CC1,.,.,.,142,.,.,.,.
CCN(CC)CCn1c(SCC(=O)NCc2ccco2)nc2c(sc3ccccc32)c1=O,.,.,.,.,.,/,/,/
NC(=O)CSc1nnc(-c2cc3ccccc3o2)n1Cc1ccccc1,.,.,.,.,124,.,.,.
CCCC(=O)OC1CC(C)N(C(=O)c2ccccc2)c2ccc(C)cc21 (configuration not stated),.,.,.,21[inhibitor],12[inhibitor],.,.,.
CC(=O)c1cccc(OCc2cc(C(=O)N3C[C@@H](C)O[C@@H](C)C3)no2)c1,/,/,.,.,.,/,/,/
C/C(=N\Nc1ccc([N+](=O)[O-])cc1)c1ccc(C#N)cc1,/,/,.,.,.,/,/,/
Cc1ccccc1C(=O)OCc1nnc(-c2ccc(Cl)cc2)o1,.,.,.,.,146,.,.,.
COc1ccc(CN2CC(C(=O)NCCCN3CCCCCC3)CC2=O)cc1 (configuration not stated),.,.,.,137.0,.,.,.,.
COc1cccc(CN2CC(C(=O)NCCn3ccc(C)n3)CCC2=O)c1 (configuration not stated),/,/,.,.,.,/,/,/
CC(C)(C)c1ccc(C(=O)N2CCCC2c2cccs2)cc1 (configuration not stated),/,/,.,.,.,/,/,/
O=C(O)CCCC(=O)Nc1ccc(Oc2ncnc3cc(Cl)ccc23)nc1,/,/,.,.,128,.,.,.
O=C(Nc1ccnn1C1CCN(Cc2ccc(Cl)cc2)CC1)C1CCCC1,/,/,.,.,.,/,/,/
Nc1c2c(nc3c1CCCC3)CCCC2 (tested in a mixture with another compound),/,/,.,.,.,/,/,/
SMILES,ABCG2 block,ABCB1 block,MEKK2mut PB1 HTS,MEKK2 WT-MEK5,MEKK3 PB1 HTS,MEKK2wt confirm,MEKK2mut confirm,MEKK3-MEK5 inh
O=C(O)C12CC3CC(C1)CC(n1ncc(N4CCN(c5ccccc5)CC4)c(Cl)c1=O)(C3)C2,.,.,.,.,145,.,.,.
CC(=O)N1CCN(C(=S)c2cccc([N+](=O)[O-])c2)CC1,.,.,.,.,132.0,.,.,.
Cc1ccc(-n2[nH]c(C)c(C=Nc3ccc(S(=O)(=O)Nc4nccs4)cc3)c2=O)cc1,.,.,.,.,.,/,/,/
COc1cc(NC(=O)C2CCN(S(=O)(=O)c3cccnc3)CC2)cc(OC)c1OC,.,.,25.0,.,.,.,.,.
CN1CCN(NC(=O)C2CC2)CC1,.,.,.,.,142,.,.,.
COC(=O)c1cc(S(=O)(=O)Nc2cccc(C)c2C)cn1C,/,/,.,.,.,/,/,/
CS(=O)(=O)N(CC(=O)NCc1ccc2c(c1)OCO2)C1CCCCC1,.,.,.,.,136,.,.,.
CCOC(=O)n1c(O)c(N=NC(N)=S)c2cc(C)ccc21,/,/,.,.,68[inhibitor],.,.,.
CC(C)NC(=O)c1ccc(COc2cc(Cl)ccc2Cl)o1,/,/,.,.,.,/,/,/
Cc1cccc(C)c1OCc1cc(C(=O)NCc2cn(C)nc2C)no1,/,/,.,.,.,/,/,/
COC(=O)c1ccc(S(=O)(=O)N2CCCN(Cc3ccccc3)CC2)n1C,/,/,.,.,.,/,/,/
CCCn1ncc(CN2CCC(C(=O)Nc3cccc(-c4cccc(F)c4)c3)CC2)c1C,/,/,.,144,.,.,.,.
COCCN1Cc2cccc(C(=O)Nc3c(C)cc(C)cc3C)c2C1=O,.,.,.,.,.,/,/,/
CCc1ccc(OCC(=O)N/N=C/c2cc([N+](=O)[O-])ccc2N2CCCCCC2)cc1,.,.,.,.,136,.,.,.
COc1ccc(NS(=O)(=O)c2cc(NC(=O)CCSc3ccccc3)ccc2OC)cc1,.,.,.,.,145,.,.,.
CC(=O)N1c2ccc(S(=O)(=O)N3CCC(C(=O)Nc4cccc(C(F)(F)F)c4)CC3)cc2CC1C (configuration not stated),/,/,.,.,.,/,/,/
CC1(c2ccc(OC(F)F)cc2)NC(=O)N(CC(=O)Nc2ccc(S(N)(=O)=O)cc2)C1=O (configuration not stated),.,.,.,.,46.0[inhibitor],.,.,.
CCN(CC)c1ccc(O)c(C=Nc2ccc(C)c(C)c2)c1,.,.,.,.,.,/,/,/
CC(C(=O)Nc1ccccc1F)N1CCN(C)CC1 (configuration not stated),/,/,.,.,.,/,/,/
c1ccc(CN2CCC(Nc3nc(-c4ccccc4)nc4ccccc34)CC2)cc1,.,.,.,144.0,.,.,.,.
C/C(=N/Nc1ccc([N+](=O)[O-])cc1)c1ccc(C)cc1C,.,.,.,148,.,.,.,.

# Screening data deposited in PubChem BioAssay by NMMLSC.
